The values that follow come from ChEMBL document CHEMBL1255388, “Antimalarial asexual stage-specific and gametocytocidal activities of HIV protease inhibitors” (Antimicrob Agents Chemother, 2010).

Each structure is given as a SMILES string. pEC50: −log10 of the molar value. Active and inactive are the calls of the source. The rule behind the calls is not given here.

Holding throughout (assay type): functional, organism-based
The subject of assay [1] is Plasmodium falciparum. The assay is described as follows: Antimicrobial activity against chloroquine-sensitive Plasmodium falciparum D10 after 48 hrs. The note with it: D10, 48 h. Summed up: (§1)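 In vitro growth inhibition of P. falciparum asexual cultures. Concentrations giving 10, 50 and 90% inhibition (± SE) were obtained by nonlinear regression curve fitting. Each assay was run in triplicate on at least two separate occasions.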

Assay [2] deals with Plasmodium falciparum. The assay can be described thus: Antimicrobial activity against chloroquine-sensitive Plasmodium falciparum 3D7 after 48 hrs. Particulars: 3D7, 48 h. Summed up:
as §1

Assay [3] relates to Plasmodium falciparum. The assay is described as follows: Antimicrobial activity against Plasmodium falciparum harboring […]-tagged Pfs16 protein after 48 hrs. In outline:
as §1

In assay [4] the test system is Plasmodium falciparum. The assay can be described thus: Antigametocyte activity against Plasmodium falciparum harboring GFP-tagged Pfs16 protein assessed as reduction in number of gametocytes after 40 hrs by [3H]hypoxanthine incorporation assay.
The subject of assay [5] is Plasmodium falciparum. The assay is described as follows: Antigametocyte activity against Plasmodium falciparum D10 schizonts assessed as inhibition of parasite growth at 150 uM after 1 to 8 hrs. Summed up: (§2)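 Synchronized D10 cultures exposed to drug at 0 h (ring), 24 h (trophozoite) or 36 h (schizont) postsynchronization. After exposure, parasites washed, resuspended in drug-free medium and labelled with 0.5 μCi/well [3H]hypoxanthine for 40 h. Uptake compared with vehicle controls. Triplicate wells, repeated on at least two separate occasions.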

The test system of assay [6] is Plasmodium falciparum. The assay is described as follows: Antigametocyte activity against drug-resistant Plasmodium falciparum Dd2 trophozoites assessed as inhibition of parasite growth at 150 uM after 1 to 8 hrs. Summed up: (§3)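 Synchronized P. falciparum cultures were drug-exposed at 0 (ring), 24 (trophozoite) or 36 h (schizont) post-synchronization. They were then washed, resuspended in drug-free medium and seeded with 0.5 μCi/well [3H]hypoxanthine for 40 h. Incorporation was compared with vehicle controls. Triplicate, on at least two separate occasions.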

The subject of assay [7] is Plasmodium falciparum. The assay is described as follows: Antigametocyte activity against Plasmodium falciparum harboring GFP-tagged Pfs16 protein assessed as inhibition of [3H]hypoxanthine incorporation after 40 hrs.
Assay [8] deals with Plasmodium falciparum. The assay is described as follows: Antigametocyte activity against ring stage Plasmodium falciparum D10 assessed as inhibition of parasite growth at 150 uM after 1 to 8 hrs. Summed up: as §2
Assay [9] deals with Plasmodium falciparum. The assay can be described thus: Antigametocyte activity against drug-resistant Plasmodium falciparum Dd2 schizonts assessed as inhibition of parasite growth at 150 uM after 1 to 8 hrs. In outline: as §3
For assay [10], the system named is Plasmodium falciparum. The assay can be described thus: Antimicrobial activity against chloroquine-resistant Plasmodium falciparum Dd2 after 48 hrs. The note with it: Dd2, 48 h. In outline:
as §1

Assay [11] concerns Plasmodium falciparum. The assay can be described thus: Antigametocyte activity against Plasmodium falciparum D10 trophozoites assessed as inhibition of parasite growth at 150 uM after 1 to 8 hrs. Summed up:
as §2

In assay [12] the test system is Plasmodium falciparum. The assay is described as follows: Antigametocyte activity against drug-resistant ring stage Plasmodium falciparum Dd2 assessed as inhibition of parasite growth at 150 uM after 1 to 8 hrs. Summed up:
as §3

The subject of assay [13] is Plasmodium falciparum. The assay can be described thus: Antigametocyte activity against ring stage Plasmodium falciparum D10 assessed as inhibition of parasite growth at 50 nM after 1 to 8 hrs. Summed up: as §2
The test system of assay [14] is Plasmodium falciparum. The assay can be described thus: Antigametocyte activity against drug-resistant ring stage Plasmodium falciparum Dd2 […] assessed as inhibition of parasite growth at 50 nM after 1 to 8 hrs. In outline: as §3
In assay [15] the test system is Plasmodium falciparum. The assay is described as follows: Antigametocyte activity against Plasmodium falciparum D10 schizonts assessed as inhibition of parasite growth at 50 nM after 1 to 8 hrs. In outline: as §2
The subject of assay [16] is Plasmodium falciparum. The assay is described as follows: Antigametocyte activity against drug-resistant Plasmodium falciparum Dd2 schizonts assessed as inhibition of parasite growth at 50 nM after 1 to 8 hrs. In outline:
as §3

For assay [17], the system named is Plasmodium falciparum. The assay is described as follows: Antigametocyte activity against Plasmodium falciparum D10 trophozoites assessed as inhibition of parasite growth at 50 nM after 1 to 8 hrs. Summed up: as §2
The subject of assay [18] is Plasmodium falciparum. The assay can be described thus: Antigametocyte activity against drug-resistant Plasmodium falciparum Dd2 trophozoites assessed as inhibition of parasite growth at 50 nM after 1 to 8 hrs. In outline: as §3
Assay [19] has as its system Plasmodium falciparum. The assay can be described thus: Antigametocyte activity against drug-resistant ring stage Plasmodium falciparum Dd2 assessed as inhibition of parasite growth at 20 uM after 1 to 8 hrs. Summed up: as §3
Assay [20] concerns Plasmodium falciparum. The assay can be described thus: Antigametocyte activity against ring stage Plasmodium falciparum D10 assessed as inhibition of parasite growth at 20 uM after 1 to 8 hrs. Summed up:
as §2

For assay [21], the system named is Plasmodium falciparum. The assay can be described thus: Antigametocyte activity against drug-resistant Plasmodium falciparum Dd2 schizonts assessed as inhibition of parasite growth at 20 uM after 1 to 8 hrs. Summed up:
as §3

For assay [22], the system named is Plasmodium falciparum. The assay is described as follows: Antigametocyte activity against drug-resistant Plasmodium falciparum Dd2 trophozoites assessed as inhibition of parasite growth at 20 uM after 1 to 8 hrs. Summed up:
as §3

Assay [23] relates to Plasmodium falciparum. The assay is described as follows: Antigametocyte activity against Plasmodium falciparum D10 trophozoites assessed as inhibition of parasite growth at 20 uM after 1 to 8 hrs. Summed up:
as §2

For assay [24], the system named is Plasmodium falciparum. The assay can be described thus: Antigametocyte activity against Plasmodium falciparum D10 schizonts assessed as inhibition of parasite growth at 20 uM after 1 to 8 hrs. Summed up: as §2
Assay [25] relates to Plasmodium falciparum. The assay is described as follows: Antigametocyte activity against ring stage Plasmodium falciparum D10 assessed as inhibition of parasite growth at 40 uM after 1 to 8 hrs. In outline:
as §2

Assay [26] relates to Plasmodium falciparum. The assay is described as follows: Antigametocyte activity against drug-resistant Plasmodium falciparum Dd2 schizonts assessed as inhibition of parasite growth at 40 uM after 1 to 8 hrs. In outline: as §3
Assay [27] relates to Plasmodium falciparum. The assay is described as follows: Antigametocyte activity against drug-resistant Plasmodium falciparum Dd2 trophozoites assessed as inhibition of parasite growth at 40 uM after 1 to 8 hrs. Summed up:
as §3

The test system of assay [28] is Plasmodium falciparum. The assay is described as follows: Antigametocyte activity against drug-resistant ring stage Plasmodium falciparum Dd2 assessed as inhibition of parasite growth at 40 uM after 1 to 8 hrs. In outline: as §3
In assay [29] the test system is Plasmodium falciparum. The assay can be described thus: Antigametocyte activity against Plasmodium falciparum D10 trophozoites assessed as inhibition of parasite growth at 40 uM after 1 to 8 hrs. In outline:
as §2

In assay [30] the test system is Plasmodium falciparum. The assay is described as follows: Antigametocyte activity against Plasmodium falciparum D10 schizonts assessed as inhibition of parasite growth at 40 uM after 1 to 8 hrs. Summed up:
as §2

As for `CC(C)c1nc(CN(C)C(=O)N[C@H](C(=O)N[C@@H](Cc2ccccc2)C[C@H](O)[C@H](Cc2ccccc2)NC(=O)OCc2cncs2)C(C)C)cs1` [RITONAVIR], the pEC50 (in general, the negative decadic logarithm of the EC50, by convention in mol/L) in the assay on Plasmodium falciparum [1] was 5.52; in the assay on Plasmodium falciparum [2], 5.52; in the assay on Plasmodium falciparum [3], 5.30. Moreover, the inhibition result with Plasmodium falciparum [4] is “Dose-dependent effect”.

For the compound `CCC[C@@]1(CCc2ccccc2)CC(O)=C([C@H](CC)c2cccc(NS(=O)(=O)c3ccc(C(F)(F)F)cn3)c2)C(=O)O1`, the pEC50 is 4.92 in the assay with Plasmodium falciparum [1], 4.70 in the assay on Plasmodium falciparum [2], 4.74 in the assay with Plasmodium falciparum [3] and 4.68 with Plasmodium falciparum [10]. Besides, the inhibition result in the assay with Plasmodium falciparum [5], in the assay with Plasmodium falciparum [6], with Plasmodium falciparum [7], in the assay with Plasmodium falciparum [9] and in the assay with Plasmodium falciparum [11] was “Active” throughout. Further, the inhibition entry in the assay on Plasmodium falciparum [8] and with Plasmodium falciparum [12] was “inactive” in each case. The inhibition entry with Plasmodium falciparum [4] was “Dose-dependent effect”.

Consider `CCN(CC)CCCC(C)Nc1ccnc2cc(Cl)ccc12` (configuration not stated) [CHLOROQUINE], for which the inhibition result in the assay on Plasmodium falciparum [13] and in the assay with Plasmodium falciparum [14] was “inactive” each time. Also, the values for the negative logarithm of the EC50 (pEC50) with Plasmodium falciparum [1], with Plasmodium falciparum [2] and in the assay with Plasmodium falciparum [3] were 7.64, 7.60 and 7.64, respectively. For the same compound, the inhibition entry in the assay on Plasmodium falciparum [15], with Plasmodium falciparum [16], in the assay on Plasmodium falciparum [17] and with Plasmodium falciparum [18] was “Active” each time.

As to `Cc1cccc(C)c1OCC(=O)N[C@@H](Cc1ccccc1)[C@@H](O)C[C@H](Cc1ccccc1)NC(=O)[C@H](C(C)C)N1CCCNC1=O` [LOPINAVIR], the inhibition result with Plasmodium falciparum [19] and in the assay on Plasmodium falciparum [20] was “inactive” each time. For the same compound, the inhibition entry in the assay on Plasmodium falciparum [21], in the assay with Plasmodium falciparum [22], in the assay with Plasmodium falciparum [23] and in the assay on Plasmodium falciparum [24] was “Active” throughout. Besides, the pEC50 in the assay with Plasmodium falciparum [1] is 5.70; in the assay on Plasmodium falciparum [2], 5.70; in the assay with Plasmodium falciparum [3], 5.52. Also, the inhibition entry in the assay on Plasmodium falciparum [4] is “Dose-dependent effect”.

In the assay on Plasmodium falciparum [10], `CC(C)CN(C[C@@H](O)[C@H](Cc1ccccc1)NC(=O)O[C@H]1CO[C@H]2OCC[C@H]21)S(=O)(=O)c1ccc(N)cc1` had a negative-log EC50 (pEC50) of 4.15.

For the compound `CC(C)(C)NC(=O)[C@@H]1C[C@@H]2CCCC[C@@H]2CN1C[C@@H](O)[C@H](Cc1ccccc1)NC(=O)[C@H](CC(N)=O)NC(=O)c1ccc2ccccc2n1`, the inhibition result with Plasmodium falciparum [25], with Plasmodium falciparum [28] and in the assay on Plasmodium falciparum [30] was “inactive” each time. Moreover, the pEC50 in the assay with Plasmodium falciparum [1] is 5.52; in the assay with Plasmodium falciparum [2] it was 5.52; with Plasmodium falciparum [3], 5.30. Also, the inhibition entry in the assay on Plasmodium falciparum [8], in the assay with Plasmodium falciparum [26], in the assay on Plasmodium falciparum [27] and in the assay on Plasmodium falciparum [29] was “Active” each time. Moreover, the inhibition entry in the assay on Plasmodium falciparum [4] is “Dose-dependent effect”.
